Measurements: ChEMBL document CHEMBL4257565, “A phenotypic approach to the discovery of compounds that promote non-amyloidogenic processing of the amyloid precursor protein: Toward a new profile of indirect β-secretase inhibitors” (Eur J Med Chem, 2018)

Assays:
Type in all cases: cell-based
[1] = molecular target: T1, Beta-secretase 1 (Homo sapiens, UniProt P56817); assay: Inhibition of BACE1 in human SH-SY5Y cells harboring wild type APP695 assessed as reduction in amyloid beta (1 to 40) level after 24 hrs by ELISA method
T1 sequence (P56817 whole entry): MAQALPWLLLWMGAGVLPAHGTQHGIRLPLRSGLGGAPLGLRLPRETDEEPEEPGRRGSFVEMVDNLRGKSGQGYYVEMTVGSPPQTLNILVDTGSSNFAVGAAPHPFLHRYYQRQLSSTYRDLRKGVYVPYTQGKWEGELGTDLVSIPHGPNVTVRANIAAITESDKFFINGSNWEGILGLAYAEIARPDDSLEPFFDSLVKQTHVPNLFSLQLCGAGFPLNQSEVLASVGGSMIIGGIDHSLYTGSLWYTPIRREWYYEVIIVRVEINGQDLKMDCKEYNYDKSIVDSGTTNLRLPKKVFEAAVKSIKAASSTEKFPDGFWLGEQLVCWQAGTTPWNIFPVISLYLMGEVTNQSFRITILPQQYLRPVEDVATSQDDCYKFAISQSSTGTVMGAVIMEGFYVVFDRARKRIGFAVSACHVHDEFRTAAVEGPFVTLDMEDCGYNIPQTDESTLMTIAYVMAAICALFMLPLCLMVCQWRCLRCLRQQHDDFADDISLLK
How it was run: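 Aβ1-40 and Aβ1-42 levels were measured by ELISA in APPwt-expressing SH-SY5Y cells after compound treatment.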

[2] = molecular target: T1, Beta-secretase 1; assay: Inhibition of BACE1 in human SH-SY5Y cells harboring wild type APP695 assessed as increase in alphaCTF level at 3 uM by Western blot method relative to chloroquine
How it was run: (§1)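 APP C-terminal fragments (αCTFs and AICD) were detected by Western blot and scored as band intensity. Compounds were tested at 1, 3 and 10 µM.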

[3] = molecular target: T1, Beta-secretase 1; assay: Inhibition of BACE1 in human SH-SY5Y cells harboring wild type APP695 assessed as increase in AICD level at 3 uM by Western blot method relative to chloroquine; how it was run: as §1
[4] = molecular target: T1, Beta-secretase 1; assay: Inhibition of BACE1 in human SH-SY5Y cells harboring wild type APP695 assessed as increase in alphaCTF level at 3 uM by Western blot method relative to untreated control; how it was run: as §1
[5] = molecular target: T1, Beta-secretase 1; assay: Inhibition of BACE1 in human SH-SY5Y cells harboring wild type APP695 assessed as increase in AICD level at 3 uM by Western blot method relative to untreated control; how it was run: as §1

IC50 [1] [nM]	fold change (FC) [2]	fold change (FC) [3]	fold change (FC) [4]	fold change (FC) [5]	Compound
1500	0.6	0.7	–	–	CN(C)Cc1ccccc1-c1cccc(OCCN2CCCCC2)c1
1500	2.1	2.5	–	–	CN(C)Cc1ccc(-c2ccc(NCCCN3CCCCC3)c(OCCN3CCCCC3)c2)cc1
2800	3.1	1.7	–	–	c1ccc(-c2ccc(NCCCN3CCCCC3)c(OCCN3CCCCC3)c2)c(CN2CCOCC2)c1
–	4.4	4.8	–	–	CN(C)Cc1ccccc1-c1ccc(NCCN2CCCCC2)c(OCCCCN2CCCCC2)c1
2600	5.1	3.7	–	–	CN1CCN(Cc2ccccc2-c2ccc(NCCCN3CCCCC3)c(OCCN3CCCCC3)c2)CC1
1400	5	4.8	–	–	CN(C)Cc1ccccc1-c1ccc(NCCN2CCCCC2)c(OCCN2CCCCC2)c1
5100	2.1	2.5	–	–	Oc1c(CN2CCCC2)cc(Nc2ccnc3cc(Cl)ccc23)cc1CN1CCCC1
2000	4.5	3.4	–	–	CN(C)Cc1ccccc1-c1ccc(NCCN2CCCCC2)c(OCCCN2CCCCC2)c1
2100	4.5	5.1	50	30	CN(C)Cc1ccccc1-c1ccc(NCCCN2CCCCC2)c(OCCCN2CCCCC2)c1
5000	3.6	2	–	–	CN(C)Cc1ccn(-c2ccc(NCCCN3CCCCC3)c(OCCN3CCCCC3)c2)c1
